Measured values published in ChEMBL document CHEMBL3745596, “Chlorophenoxy aminoalkyl derivatives as histamine H(3)R ligands and antiseizure agents” (Bioorg Med Chem, 2016).
Calls of active or inactive are those of the source.

What was measured:
[1] = system: Rattus norvegicus; test: Neurotoxicity in Sprague-Dawley rat at 30 mg/kg, ip after 2 hrs by rotarod test; assay type: toxicity, organism-based; settings: in vivo
Procedure, shortened: (§1)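 Male Sprague–Dawley rats given compound ip as a suspension in 0.5% methylcellulose, groups of four. Rotarod: 1 inch knurled rod at 6 rpm; three falls within 1 min counts as neurotoxic. Scored as number toxic/number tested at pretreatment times between 0.25 and 4 h, or at the stated time.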

[2] = system: Mus musculus; test: Anticonvulsant activity in ip dosed CF1 albino mouse assessed as protection against subcutaneous pentetrazole-induced seizure after 0.25 hrs; assay type: functional
Procedure, shortened: (§2)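 Male CF-1 mice, ip in 0.5% methylcellulose; pentetrazole at CD97 (85 mg/kg) injected subcutaneously in a loose fold of neck skin. Observed 30 min; absence of even a threshold seizure (single clonic spasm lasting at least 5 s) counted as protection. Scored protected/tested, or ED50.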

[3] = system: Rattus norvegicus; test: Anticonvulsant activity in Sprague-Dawley rat assessed as protection against maximal electroshock-induced seizure at 30 mg/kg, ip after 2 hrs; assay type: functional, organism-based
[4] = system: Rattus norvegicus; test: Anticonvulsant activity in ip dosed Sprague-Dawley rat assessed as protection against maximal electroshock-induced seizure after 1 hr; assay type: functional
[5] = system: Mus musculus; test: Anticonvulsant activity in CF1 albino mouse assessed as protection against maximal electroshock-induced seizure at 3 mg/kg, ip after 0.5 hrs; assay type: functional, organism-based
Procedure, shortened: (§3)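 Male CF-1 mice dosed ip as suspension in 0.5% methylcellulose. Corneal electrodes deliver 60 Hz alternating current, 50 mA for […], after a drop of 0.5% tetracaine HCl in 0.9% NaCl per eye. Protection means abolition of hindlimb tonic extension; scored as protected/tested, or ED50 with 95% confidence interval.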

[6] = system: Mus musculus; test: Neurotoxicity in CF1 albino mouse at 300 mg/kg, ip after 4 hrs by rotarod test; assay type: toxicity, organism-based; settings: in vivo
Procedure, shortened: (§4)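 Rotarod neurotoxicity in male albino CF-1 mice dosed ip with compound suspended in 0.5% methylcellulose. Animal placed on a 1 inch diameter knurled plastic rod rotating at 6 rpm. Neurotoxicity scored when the animal falls off three times within 1 min. Readout is number of animals toxic/number tested at the stated time after dosing. TD50 with 95% confidence interval from the quantitative study.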

[7] = system: Mus musculus; test: Anticonvulsant activity in CF1 albino mouse assessed as protection against subcutaneous pentetrazole-induced seizure at 30 mg/kg, ip after 4 hrs; assay type: functional, organism-based; procedure, shortened: as §2
[8] = system: Mus musculus; test: Anticonvulsant activity in ip dosed CF1 albino mouse assessed as protection against maximal electroshock-induced seizure after 0.25 hrs; assay type: functional; procedure, shortened: as §3
[9] = system: Mus musculus; test: Anticonvulsant activity in CF1 albino mouse assessed as protection against subcutaneous pentetrazole-induced seizure at 30 mg/kg, ip after 0.5 hrs; assay type: functional, organism-based; procedure, shortened: as §2
[10] = system: Mus musculus; test: Anticonvulsant activity in CF1 albino mouse assessed as protection against 6 Hz-psychomotor-induced seizure at 60 mg/kg, ip after 4 hrs; assay type: functional, organism-based
Procedure, shortened: (§5)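 Male CF-1 mice, ip suspension in 0.5% methylcellulose. Corneal stimulation 0.2 ms monopolar rectangular pulses at 6 Hz, 32 mA for 3 s via constant-current device; mice without minimal clonic phase seizure counted protected. Groups of four; read at 0.25, 0.5, 1, 2, 4 h; result as protected/tested.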

[11] = system: Mus musculus; test: Anticonvulsant activity in CF1 albino mouse assessed as protection against subcutaneous pentetrazole-induced seizure at 300 mg/kg, ip after 0.5 hrs; assay type: functional, organism-based; procedure, shortened: as §2
[12] = system: Rattus norvegicus; test: Anticonvulsant activity in Sprague-Dawley rat assessed as protection against maximal electroshock-induced seizure at 30 mg/kg, ip after 0.5 hrs; assay type: functional, organism-based
[13] = system: Mus musculus; test: Neurotoxicity in CF1 albino mouse at 30 mg/kg, ip after 0.25 to 4 hrs by rotarod test; assay type: toxicity, organism-based; settings: in vivo; procedure, shortened: as §4
[14] = system: Mus musculus; test: Neurotoxicity in CF1 albino mouse at 10 mg/kg, ip after 0.5 hrs by rotarod test; assay type: toxicity, organism-based; settings: in vivo
Procedure, shortened: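 Rotarod neurotoxicity in male CF-1 mice dosed ip as 0.5% methylcellulose suspension: mouse placed on 1 inch knurled rod rotating at 6 rpm; toxicity when the animal falls off three times within 1 min, with other signs noted. Scored as toxic/tested at 0.5 h and 4 h.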

[15] = system: Mus musculus; test: Neurotoxicity in CF1 albino mouse assessed as unable to grasp rotarod, death, diarrhea, loss of righting reflux and clonic seizure at 100 mg/kg, ip after 0.5 hrs by rotarod test; assay type: toxicity, organism-based; settings: in vivo
Procedure, shortened: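 Male albino CF-1 mice dosed ip with compound suspended in 0.5% methylcellulose, then placed on a 1-inch knurled plastic rod turning at 6 rpm. A fall three times within 1 min counted as neurotoxicity. Observations were made at 0.5 h and 4 h after dosing. Result given as animals showing toxicity per animals tested, with the kind of toxicity recorded.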

[16] = system: Mus musculus; test: Anticonvulsant activity in CF1 albino mouse assessed as protection against maximal electroshock-induced seizure at 30 mg/kg, ip after 0.5 hrs; assay type: functional, organism-based; procedure, shortened: as §3
[17] = system: Mus musculus; test: Anticonvulsant activity in CF1 albino mouse assessed as protection against maximal electroshock-induced seizure at 30 mg/kg, ip after 4 hrs; assay type: functional, organism-based; procedure, shortened: as §3
[18] = system: Rattus norvegicus; test: Neurotoxicity in Sprague-Dawley rat at 30 mg/kg, ip after 0.5 hrs by rotarod test; assay type: toxicity, organism-based; settings: in vivo; procedure, shortened: as §1
[19] = system: Mus musculus; test: Anticonvulsant activity in CF1 albino mouse assessed as protection against maximal electroshock-induced seizure at 100 mg/kg, ip after 0.5 hrs; assay type: functional, organism-based; procedure, shortened: as §3
[20] = system: Mus musculus; test: Neurotoxicity in CF1 albino mouse at 100 mg/kg, ip after 4 hrs by rotarod test; assay type: toxicity, organism-based; settings: in vivo; procedure, shortened: as §4
[21] = system: Mus musculus; test: Neurotoxicity in CF1 albino mouse at 60 mg/kg, ip after 1 to 4 hrs by rotarod test; assay type: toxicity, organism-based; settings: in vivo; procedure, shortened: as §4
[22] = system: Mus musculus; test: Neurotoxicity in CF1 albino mouse at 3 mg/kg, ip after 0.5 hrs by rotarod test; assay type: toxicity, organism-based; settings: in vivo; procedure, shortened: as §4
[23] = system: Mus musculus; test: Analgesic activity in mouse assessed as inhibition of formalin-induced paw licking behavior at 16 mg/kg, ip after 0.25 hrs; assay type: functional, organism-based
Procedure, shortened: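 Male albino mice, ip in 0.5% methylcellulose; 0.5% formalin injected sub-dermally into right hindpaw plantar surface 0.25 h after dosing. Paw licking observed for the first 2 min of each 5-min epoch up to 40 min after dosing; cumulative licking duration compared with vehicle-pretreated group, acute and inflammatory phases.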

[24] = system: Mus musculus; test: Neurotoxicity in ip dosed CF1 albino mouse after 0.5 hrs by rotarod test; assay type: toxicity, organism-based; settings: in vivo; procedure, shortened: as §4
[25] = system: Rattus norvegicus; test: Neurotoxicity in Sprague-Dawley rat at 30 mg/kg, ip after 1 hr by rotarod test; assay type: toxicity, organism-based; settings: in vivo; procedure, shortened: as §1
[26] = system: Rattus norvegicus; test: Anticonvulsant activity in ip dosed Sprague-Dawley rat assessed as protection against subcutaneous pentetrazole-induced seizure after 0.5 hrs; assay type: functional
[27] = system: Rattus norvegicus; test: Protective index, ratio of TD50 for ip dosed Sprague-Dawley rat to ED50 for ip dosed Sprague-Dawley rat assessed as protection against maximal electroshock-induced seizure after 1 hr; assay type: functional
Procedure, shortened: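 PI = TD50/ED50. Male CF-1 mice or male Sprague–Dawley rats given compound ip as 0.5% methylcellulose suspension. MES: 60 Hz corneal current, 50 mA mice or 150 mA rats, for […] after tetracaine eye drops; protection is abolition of hindlimb tonic extension.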

[28] = system: Rattus norvegicus; test: Anticonvulsant activity in Sprague-Dawley rat assessed as protection against maximal electroshock-induced seizure at 30 mg/kg, po; assay type: functional
[29] = system: Mus musculus; test: Anticonvulsant activity in CF1 albino mouse assessed as protection against 6 Hz-psychomotor-induced seizure at 30 mg/kg, ip after 0.25 to 4 hrs; assay type: functional, organism-based; procedure, shortened: as §5
[30] = system: Rattus norvegicus; test: Anticonvulsant activity in Sprague-Dawley rat assessed as protection against pilocarpine-induced convulsive status epilepticus at 50 mg/kg, ip; assay type: functional, organism-based
Procedure, shortened: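 Male Sprague Dawley rats (150–180 g) dosed ip, pilocarpine 50 mg/kg ip given; compound dosed immediately at first behavioral Stage 3 seizure or 30 min later. Number protected from Racine Stage 3 or greater seizures recorded.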

CC1CCCN(CCCCCCCOc2ccc(Cl)cc2)C1.O=C(O)C(=O)O (stereo not given)
Activity [1]: Non-toxic | ED50 [2]: > 47 mg/kg | Activity [3]: Active | ED50 [4]: 13.2 mg/kg | Activity [5]: inactive | Activity [6]: Non-toxic | Activity [7]: inactive | ED50 [8]: 16.1 mg/kg | Activity [9]: inactive | Activity [10]: inactive | Activity [11]: inactive | Activity [12]: Active | Activity [13]: Non-toxic | Activity [14]: Non-toxic | Activity [15]: Toxic | Activity [16]: Active | Activity [17]: Active | Activity [18]: Non-toxic | Activity [19]: Active | Activity [20]: Non-toxic | Activity [21]: Non-toxic | Activity [22]: Non-toxic | Activity [23]: inactive | ED50 [24]: 5.35 mg/kg | Activity [25]: Non-toxic | ED50 [26]: > 50 mg/kg | Ratio TD50/ED50 [27]: 3.8 | Activity [28]: 25% | Activity [29]: inactive | Activity [30]: inactive
